Results taken from ChEMBL document CHEMBL1123708, “Resolved cis- and trans-2-amino-5-methoxy-1-methyltetralins: central dopamine receptor agonists and antagonists” (1987).
Active and inactive are the calls of the source. The rule behind the calls is not given here.

What was measured:
Rattus norvegicus [1] = test: In vivo DOPA accumulation in non pretreated rat limbic system by subcutaneous administration; I denotes inactive; format: functional, organism-based
Method in brief: (§1)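 Rats without pretreatment received test drug sc 65 min and NSD 1015 (100 mg/kg ip) 30 min before death, with saline controls. DOPA was measured in limbic or striatal tissue. Dose for half-maximal change was estimated from 4-5-dose curves (n = 3-5), maximal level as % of control.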

Rattus norvegicus [2] = test: In vivo DOPA accumulation in non pretreated rat striatum system by subcutaneous administration; I denotes inactive; format: functional, organism-based; method in brief: as §1
Rattus norvegicus [3] = test: In vivo DOPA accumulation in reserpine pretreated rat limbic system by subcutaneous administration; I denotes inactive; format: functional, organism-based
Method in brief: (§2)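 Rats received reserpine (5 mg/kg sc) 18 h, test drug sc 60 min and NSD 1015 (100 mg/kg ip) 30 min before death, with saline controls. Limbic or striatal DOPA was measured. Dose for half-maximal decrease was estimated from 4-7-dose curves (n = 3-5), minimal level as % of control.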

Rattus norvegicus [4] = test: In vivo DOPA accumulation in reserpine pretreated rat striatum system by subcutaneous administration; format: functional; method in brief: as §2
Rattus norvegicus [5] = test: Locomotory activity was determined in non pretreated rats at a dose of 52 umol/kg by subcutaneous administration; I denotes inactive; format: functional
Method in brief: (§3)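 Untreated rats received test drug sc 5 min before a 30-min session in photocell motility meters, with accumulated counts recorded. Activity is expressed as percent of saline controls, mean ± SEM, n = 3-5. Gross behaviour was observed through a semitransparent mirror. Differences from saline controls were assessed by Student's t test.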

[6] = biological target: T1, Dopamine receptor (Rattus norvegicus) (UniProt P25115+P19020+P30729+P18901+P61169); test: In vivo displacement of DiPr-5,6-ADTN from Dopamine receptors in rat striatum; format: organism-based
Rattus norvegicus [7] = test: In vivo DOPA accumulation in non pretreated rat striatum system by subcutaneous administration; denotes inactive; format: functional, organism-based; method in brief: as §1
Rattus norvegicus [8] = test: Induced locomotor stimulation in non pre-treated rats by 13 umol/kg s.c. administration.; format: functional
Rattus norvegicus [9] = test: Locomotory activity was determined in non pretreated rats at a dose of 52 umol/kg by subcutaneous administration; format: functional; method in brief: as §3
Rattus norvegicus [10] = test: Locomotory activity was determined in non pretreated rats at a dose of 3.2 umol/kg by subcutaneous administration; format: functional; method in brief: as §3
Rattus norvegicus [11] = test: Change in rectal temperature induced by DiPr-5,6-ADTN at a dose of 13 umol/kg of compound by subcutaneous administration; format: functional
Method in brief: (§4)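 Rats received DiPr-5,6-ADTN (0.25 μmol/kg sc) 100 min and test compound sc 40 min before death. Rectal temperature change (°C) was recorded between 60 and 100 min after DiPr-5,6-ADTN. Values are mean ± SEM, n = 4, with Student's t test vs DiPr-5,6-ADTN alone.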

[12] = biological target: T1, Dopamine receptor (Rattus norvegicus); test: Ability to displace the Dopamine receptor agonist DiPr-5,6-ADTN from rat striatal binding sites in vivo at a dose of 13 uM/kg by subcutaneous administration; format: organism-based
Rattus norvegicus [13] = test: In vivo DOPA accumulation in reserpine pretreated rat limbic system by subcutaneous administration; format: functional; conditions: sc; method in brief: as §2
Rattus norvegicus [14] = test: Locomotory activity was determined in reserpine pretreated rats at a dose of 52 umol/kg by subcutaneous administration. Value is the accumulation counts/30 min; format: functional
Method in brief: (§5)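 Rats were given reserpine 5 mg/kg sc 18 h beforehand, then test drug sc immediately before the activity session. Motor activity was recorded by photocells in motility meters as accumulated counts over 30 min, mean ± SEM, n = 3-4. Gross behaviour was watched for signs of stimulation. Reserpine-only controls were included.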

Rattus norvegicus [15] = test: Induced locomotor stimulation in non pre-treated rats by 52 umol/kg s.c. administration.; format: functional
Rattus norvegicus [16] = test: In vivo % increase in DOPA accumulation in non pretreated rat limbic system after 52 umol/kg (sc); I denotes inactive; format: functional, organism-based
Rattus norvegicus [17] = test: In vivo % increase in DOPA accumulation in non pretreated rat striatum system after 52 umol/kg (sc); I denotes inactive; format: functional, organism-based
[18] = biological target: T1, Dopamine receptor (Rattus norvegicus); test: Ability to displace the Dopamine receptor agonist DiPr-5,6-ADTN from rat striatal binding sites in vivo at a dose of 52 umol/kg by subcutaneous administration; format: organism-based
Rattus norvegicus [19] = test: ((+)-UH-232) induced locomotor stimulation was determined in non pretreated rats at a dose of 52 umol/kg by subcutaneous administration; format: functional
Rattus norvegicus [20] = test: In vivo DOPA accumulation in non pre-treated rat limbic system following s.c. administration.; format: functional; conditions: sc; method in brief: as §1
Rattus norvegicus [21] = test: In vivo DOPA accumulation in non pre-treated rat striatal system following s.c. administration.; format: functional; conditions: sc; method in brief: as §1
Rattus norvegicus [22] = test: Change in rectal temperature induced by DiPr-5,6-ADTN at a dose of 52 umol/kg of compound by subcutaneous administration; format: functional; method in brief: as §4
Rattus norvegicus [23] = test: In vivo DOPA accumulation in reserpine pretreated rat striatum system by subcutaneous administration; I denotes inactive; format: functional, organism-based; method in brief: as §2
[24] = biological target: T1, Dopamine receptor (Rattus norvegicus); test: Ability to displace the Dopamine receptor agonist DiPr-5,6-ADTN from rat striatal binding sites in vivo at a dose of 52 uM/kg by subcutaneous administration; format: organism-based
Rattus norvegicus [25] = test: Induced locomotor stimulation was determined in non pretreated rats at a dose of 52 uM/kg by subcutaneous administration; format: functional; method in brief: as §3
Rattus norvegicus [26] = test: Locomotory activity was determined in reserpine pretreated rats at a dose of 204 umol/kg by subcutaneous administration. Value is the accumulation counts/30 min; format: functional; method in brief: as §5
Rattus norvegicus [27] = test: In vivo DOPA accumulation in non pretreated rat limbic system by subcutaneous administration; indicates 40-80% increase in limbic system after 52 umol/kg (sc); format: functional, organism-based; method in brief: as §1
Rattus norvegicus [28] = test: In vivo DOPA accumulation in non pretreated rat striatum system by subcutaneous administration; indicates 40-80% increase in limbic system after 52 umol/kg (sc); format: functional, organism-based; method in brief: as §1
[29] = biological target: T1, Dopamine receptor (Rattus norvegicus); test: Ability to displace the Dopamine receptor agonist DiPr-5,6-ADTN from rat striatal binding sites in vivo at a dose of 10 uM/kg by subcutaneous administration; format: organism-based
[30] = biological target: T1, Dopamine receptor (Rattus norvegicus); test: Ability to displace the Dopamine receptor agonist DiPr-5,6-ADTN from rat striatal binding sites in vivo at a dose of 40 uM/kg by subcutaneous administration; format: organism-based
Rattus norvegicus [31] = test: Change in rectal temperature induced by DiPr-5,6-ADTN at a dose of 40 umol/kg of compound by subcutaneous administration; format: functional; method in brief: as §4
Rattus norvegicus [32] = test: Change in rectal temperature induced by DiPr-5,6-ADTN at a dose of 10 umol/kg of compound by subcutaneous administration; format: functional; method in brief: as §4

SMILES	Binding [6]	Activity (Rattus norvegicus [8])	Activity (Rattus norvegicus [10])	Temperature (Rattus norvegicus [11])	Activity (Rattus norvegicus [15])	Body temp change (Rattus norvegicus [11])	ED50 (Rattus norvegicus [20])	ED50 (Rattus norvegicus [21])	also measured
CCCN(CCC)[C@@H]1CCc2c(OC)cccc2[C@H]1C									ED50 (Rattus norvegicus [1]): inactive; ED50 (Rattus norvegicus [2]): inactive; ED50 (Rattus norvegicus [3]): inactive; ED50 (Rattus norvegicus [4]): inactive; Activity (Rattus norvegicus [5]): 88%
C[C@H]1c2cccc(O)c2CC[C@H]1N	98%	86%	94%	-0.7 °C					ED50 (Rattus norvegicus [1]): inactive; ED50 (Rattus norvegicus [7]): inactive; Activity (Rattus norvegicus [9]): 97%
CCN(CC)[C@H]1CCc2c(O)cccc2[C@H]1C		100%			40%	0.22 °C			Binding [12]: 70%; ED50 (Rattus norvegicus [13]): 1.4 µmol/kg; ED50 (Rattus norvegicus [4]; sc): 1.6 µmol/kg; Activity (Rattus norvegicus [14]): 5 counts/30 min; ED50 (Rattus norvegicus [16]): inactive; ED50 (Rattus norvegicus [17]): inactive
CN[C@@H]1CCc2c(OC)cccc2[C@@H]1C	51%	35%	86%	-0.25 °C	29%		4.7 µmol/kg	1.8 µmol/kg	Binding [18]: 20%; Activity (Rattus norvegicus [19]): 9%; Temperature (Rattus norvegicus [22]): 0.93 °C
CCCCN(CCCC)[C@@H]1CCc2c(OC)cccc2[C@@H]1C		96%			96%	-0.27 °C			Binding [12]: 115%; ED50 (Rattus norvegicus [1]): inactive; ED50 (Rattus norvegicus [2]): inactive
C[C@H]1c2cccc(O)c2CC[C@H]1N(C)C	39%	11%	76%		1%	1.48 °C	5.5 µmol/kg	3.4 µmol/kg	
CCCCN[C@@H]1CCc2c(OC)cccc2[C@@H]1C	76%	82%	113%	-0.25 °C			18 µmol/kg	20 µmol/kg	Activity (Rattus norvegicus [9]): 135%
CCCN(CCC)[C@@H]1CCc2c(O)cccc2[C@H]1C					97%				ED50 (Rattus norvegicus [1]): inactive; ED50 (Rattus norvegicus [2]): inactive; ED50 (Rattus norvegicus [3]): inactive; ED50 (Rattus norvegicus [23]): inactive
CCN(CC)[C@@H]1CCc2c(O)cccc2[C@@H]1C	49%	63%	113%		19%	0.2 °C	13 µmol/kg	6.5 µmol/kg	
CCCN[C@@H]1CCc2c(O)cccc2[C@@H]1C	66%	107%	114%		125%	0.1 °C	9 µmol/kg	16 µmol/kg	
COc1cccc2c1CC[C@@H](N)[C@H]2C	83%	88%	136%	-1.33 °C			4.4 µmol/kg	4.2 µmol/kg	Activity (Rattus norvegicus [9]): 62%
C[C@@H]1c2cccc(O)c2CC[C@@H]1N(C)C		34%			15%	0.88 °C	8.5 µmol/kg	8.5 µmol/kg	Binding [12]: 63%; Binding [24]: 22%; Activity (Rattus norvegicus [25]): 4%; ED50 (Rattus norvegicus [13]): 28 µmol/kg; ED50 (Rattus norvegicus [4]; sc): 25 µmol/kg; Activity (Rattus norvegicus [26]): 7 counts/30 min; Body temp change (Rattus norvegicus [22]): 1.82 °C
CCCCN(CCCC)[C@@H]1CCc2c(O)cccc2[C@@H]1C		89%			82%	-0.43 °C			Binding [12]: 96%; ED50 (Rattus norvegicus [27]): Weak activity; ED50 (Rattus norvegicus [28]): Weak activity
CCN[C@@H]1CCc2c(OC)cccc2[C@@H]1C	36%	69%	108%	1.33 °C			5.3 µmol/kg	4.8 µmol/kg	Activity (Rattus norvegicus [9]): 60%
CCN[C@@H]1CCc2c(O)cccc2[C@@H]1C	64%	95%	83%		62%	-0.5 °C	15 µmol/kg	6 µmol/kg	
CCCCN(CCCC)[C@H]1CCc2c(O)cccc2[C@H]1C		87%				-0.7 °C			Binding [12]: 124%; ED50 (Rattus norvegicus [3]): inactive; ED50 (Rattus norvegicus [23]): inactive; Activity (Rattus norvegicus [14]): 6 counts/30 min
CN[C@@H]1CCc2c(O)cccc2[C@@H]1C	54%	73%	143%	0.15 °C			5.5 µmol/kg	7.5 µmol/kg	Activity (Rattus norvegicus [9]): 47%
CCCN(CCC)[C@@H]1CCc2c(O)cccc2[C@@H]1C			110%		102%		110 µmol/kg	9.4 µmol/kg	Binding [29]: 61%; Binding [30]: 21%; Body temp change (Rattus norvegicus [31]): 1.7 °C; Body temp change (Rattus norvegicus [32]): 1.7 °C; ED50 (Rattus norvegicus [3]): inactive; ED50 (Rattus norvegicus [23]): inactive; Activity (Rattus norvegicus [14]): 6 counts/30 min
CCCN(CCC)[C@H]1CCc2c(OC)cccc2[C@@H]1C					82%				ED50 (Rattus norvegicus [1]): inactive; ED50 (Rattus norvegicus [2]): inactive; ED50 (Rattus norvegicus [3]): inactive; ED50 (Rattus norvegicus [23]): inactive
